Assay results from article PMC3443740 (Journal of immunology (Baltimore, Md. : 1950), 2012).

Columns and labels:
[1] = tested on: panel of 121 kinases; experiment: kinase selectivity profiling; type: biochemical; settings: panel of 121 kinases in vitro; Ruxolitinib at 0.1 μM
[2] = target: TrkA (Homo sapiens, UniProt P04629); experiment: in vitro protein kinase assay, TrkA; type: biochemical; settings: read-out: inhibition of TrkA
[3] = tested on: BMDMs; experiment: LPS induced signaling in BMDMs, immunoblotting; type: cell-based, mouse; settings: 0.5 μM Ruxolitinib, 100 ng/ml LPS
Procedure, shortened: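 Wild-type mouse BMDMs were pretreated 1 h with 0.5 µM test compound, then stimulated with 100 ng/ml LPS for varying times. Cells were lysed directly in SDS sample buffer and run on 10% polyacrylamide gels, then transferred to nitrocellulose. Blots were probed for total and phospho STAT3 (Y705, S727), phospho-STAT1 Y701, ERK1/2, p38, phospho-JNK, phospho-p105 and IκBα, with HRP secondaries and ECL detection.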

[4] = tested on: BMDMs; experiment: LPS induced IL-10 mRNA; type: cell-based, mouse; settings: 100 ng/ml LPS
Procedure, shortened: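 BMDMs came from wild-type or IFNαβR knockout mice, cultured 7 d with mCSF and used 24 h after replating. They were pretreated 1 h with test compound (0.5 µM or 5 µM), then given 100 ng/ml E. coli O26:B6 LPS over a time course. IL-10 mRNA was measured by Q-PCR (18s-normalised) and secreted IL-10 by multiplex assay. SD from independent cultures of four mice.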

[5] = tested on: BMDMs; experiment: IFNβ induced IL-10 and IL-6 transcription in BMDMs; type: cell-based, mouse; settings: 0.5 μM Ruxolitinib, 500 Units/ml IFNβ, wild type BMDMs
Procedure, shortened: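 Wild-type mouse BMDMs were grown 7 d from bone marrow in DMEM with 10% heat-inactivated FBS and 5 ng/ml mCSF, then replated and used 24 h later. Cells were pretreated 1 h with 0.5 µM test compound, then given 500 U/ml IFN-β for varying times. IL-10 or IL-6 mRNA was measured by SYBR green Q-PCR, normalised to 18s against unstimulated wild-type controls. Four mice, independent cultures.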

[6] = tested on: BMDMs; experiment: LPS induced pro-inflammatory cytokine production in BMDMs; type: cell-based, mouse
Procedure, shortened: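 BMDMs came from wild-type, IL-10 knockout or IFNαβR knockout mice and were pretreated 1 h with 0.5 µM test compound. Stimulation was 100 ng/ml LPS over a time course, or LPS ± 100 ng/ml IL-10 for 6 h in IL-10 knockout cells. Secreted TNF-α, IL-6, IL-12p40 and IL-12p70 were measured by Luminex multiplex, and the matching mRNAs (IL-12p35 for p70) by 18s-normalised Q-PCR. Four mice per genotype.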

[7] = target: IRAK1 (Homo sapiens, UniProt P51617); experiment: in vitro protein kinase assay, IRAK1; type: biochemical; settings: 1 μM Ruxolitinib
Sequence of IRAK1 (P51617 whole entry, species assumed): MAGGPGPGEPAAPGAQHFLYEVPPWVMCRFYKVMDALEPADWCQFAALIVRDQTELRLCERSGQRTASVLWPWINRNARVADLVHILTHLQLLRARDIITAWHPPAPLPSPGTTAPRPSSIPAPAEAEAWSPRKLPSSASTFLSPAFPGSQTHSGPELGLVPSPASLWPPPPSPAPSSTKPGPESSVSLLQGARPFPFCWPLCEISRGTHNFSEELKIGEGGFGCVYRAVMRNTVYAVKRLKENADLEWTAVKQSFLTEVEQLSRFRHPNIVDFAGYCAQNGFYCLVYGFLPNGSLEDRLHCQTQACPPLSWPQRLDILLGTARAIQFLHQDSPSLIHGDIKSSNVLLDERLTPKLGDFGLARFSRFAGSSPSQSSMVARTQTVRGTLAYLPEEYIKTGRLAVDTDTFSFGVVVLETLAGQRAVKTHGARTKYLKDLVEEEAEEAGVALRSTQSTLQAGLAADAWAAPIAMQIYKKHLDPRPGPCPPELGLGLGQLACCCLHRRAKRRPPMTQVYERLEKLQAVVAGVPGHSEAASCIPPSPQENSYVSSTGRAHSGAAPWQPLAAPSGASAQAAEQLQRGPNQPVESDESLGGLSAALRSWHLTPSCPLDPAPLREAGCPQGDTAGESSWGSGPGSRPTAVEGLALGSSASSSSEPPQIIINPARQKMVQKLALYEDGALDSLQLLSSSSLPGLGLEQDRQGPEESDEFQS

[8] = target: MARK3 (Homo sapiens, UniProt P27448); experiment: in vitro protein kinase assay, MARK3; type: biochemical; settings: 1 μM Ruxolitinib
Sequence of MARK3 (P27448 whole entry, species assumed): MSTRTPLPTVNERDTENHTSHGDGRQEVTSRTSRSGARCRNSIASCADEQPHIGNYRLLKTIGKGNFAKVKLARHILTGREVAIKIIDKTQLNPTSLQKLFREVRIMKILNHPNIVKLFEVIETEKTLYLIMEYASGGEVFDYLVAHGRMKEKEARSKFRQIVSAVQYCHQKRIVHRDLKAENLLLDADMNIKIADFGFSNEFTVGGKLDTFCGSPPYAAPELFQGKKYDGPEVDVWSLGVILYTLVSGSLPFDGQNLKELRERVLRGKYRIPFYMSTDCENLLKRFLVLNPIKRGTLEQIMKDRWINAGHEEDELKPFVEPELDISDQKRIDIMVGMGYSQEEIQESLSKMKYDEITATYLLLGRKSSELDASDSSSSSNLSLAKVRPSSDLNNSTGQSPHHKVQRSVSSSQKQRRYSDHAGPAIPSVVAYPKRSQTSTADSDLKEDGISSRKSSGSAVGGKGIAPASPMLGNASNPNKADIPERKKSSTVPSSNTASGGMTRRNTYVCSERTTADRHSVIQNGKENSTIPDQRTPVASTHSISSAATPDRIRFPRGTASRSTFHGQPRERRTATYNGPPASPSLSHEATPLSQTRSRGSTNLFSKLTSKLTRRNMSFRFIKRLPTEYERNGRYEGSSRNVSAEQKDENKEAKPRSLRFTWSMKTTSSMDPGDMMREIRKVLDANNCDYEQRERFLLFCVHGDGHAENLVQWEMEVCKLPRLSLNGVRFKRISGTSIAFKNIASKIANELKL

[9] = tested on: phospho-Y701 STAT1; settings: BMDMs, 500 Units/ml IFNβ 30 min
[10] = tested on: DBA/1J mice; settings: IP LPS, 5mg/kg Tofacitinib, ref [50]; cited from earlier work
[11] = tested on: phospho Tyr705 STAT3; settings: BMDMs, 100 ng/ml IL-10 30 min
[12] = 0.5 μM Ruxolitinib, wild type BMDMs
[13] = 0.5 μM Ruxolitinib, 100 ng/ml LPS
[14] = 0.5 μM Ruxolitinib, 100 ng/ml LPS 6 h

Sequence of TrkA (P04629 33-796, species assumed): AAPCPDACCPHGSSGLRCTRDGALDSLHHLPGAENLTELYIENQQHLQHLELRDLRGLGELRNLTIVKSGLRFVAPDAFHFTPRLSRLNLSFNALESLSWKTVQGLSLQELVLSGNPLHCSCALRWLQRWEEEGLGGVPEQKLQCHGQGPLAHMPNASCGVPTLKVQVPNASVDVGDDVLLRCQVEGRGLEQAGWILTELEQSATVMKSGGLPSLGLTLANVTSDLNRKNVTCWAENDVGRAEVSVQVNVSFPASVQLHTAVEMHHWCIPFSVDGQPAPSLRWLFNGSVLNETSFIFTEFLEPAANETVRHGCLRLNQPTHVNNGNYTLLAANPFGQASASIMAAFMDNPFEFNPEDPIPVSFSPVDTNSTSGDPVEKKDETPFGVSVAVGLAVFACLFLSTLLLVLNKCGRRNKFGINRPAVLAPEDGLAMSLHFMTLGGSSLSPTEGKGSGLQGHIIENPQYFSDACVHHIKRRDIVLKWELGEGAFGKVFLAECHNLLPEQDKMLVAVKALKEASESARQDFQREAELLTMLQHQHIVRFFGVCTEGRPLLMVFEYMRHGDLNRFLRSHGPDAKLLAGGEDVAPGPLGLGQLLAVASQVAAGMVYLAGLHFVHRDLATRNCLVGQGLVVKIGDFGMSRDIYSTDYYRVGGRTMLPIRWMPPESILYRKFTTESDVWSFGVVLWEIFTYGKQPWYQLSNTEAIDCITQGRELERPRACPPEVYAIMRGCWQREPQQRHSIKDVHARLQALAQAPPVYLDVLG

N#C/C(=C/c1ccc(O)c(O)c1)C(=O)NCc1ccccc1 [AG-490]
selectivity in kinase panel [1]: could also block several Ser/Thr kinases

N#CC[C@H](C1CCCC1)n1cc(-c2ncnc3[nH]ccc23)cn1 [Ruxolitinib]
inhibition at 0.1 µM [2]: > 50% | LPS induced STAT1 Y701 phosphorylation [3]: blocked | TLR4 induced activation of the ERK1/2, p38 or JNK MAPK cascades [3]: did not affect | activation of the NFκB pathway (IκBα degradation, p105 and IκBα phosphorylation) [3]: no major affects | phosphorylation of STAT3 on S727 [3]: not blocked | phosphorylation of STAT3 on Y705 in response to LPS [3]: completely blocked | IL-10 levels secreted from IFNαβR knockout macrophages ([4]; 0.5 μM Ruxolitinib): did not affect | IL-10 secreted into the media at later time points (8 to 24 h) [4, 12]: decrease | IL-10 secretion at 4 h [4, 12]: unaffected | initial transcription of IL-10 [4, 12]: did not affect | transcription of IL-10 at later time points [4, 12]: reduce | IFNβ induced IL-10 transcription [5]: greatly reduced | IFNβ stimulated IL-6 transcription [5]: inhibited | IL-6 production from IFNαβR knockout macrophages [6, 13]: increased | IL-6 production from wild type cells [6, 13]: increased | TNFα production in IL-10 knockout cells [6, 13]: little effect | peak amount of LPS-induced IL-12 mRNA in IL-10 knockout cells [6, 13]: decreased | secreted levels of IL-6 in wild type and IL-10 knockout cells [6, 13]: intermediate between the wild type and IL-10 knockout cells | production of IL-6 by LPS in IL-10 knockout BMDMs [6, 14]: moderately decreased | production of TNFα by LPS in IL-10 knockout BMDMs (decrease) [6, 14]: to a lesser extent | TNFα mRNA and secreted protein levels in wild type cells ([6]; 0.5 μM Ruxolitinib, 100 ng/ml LPS, to similar values as IL-10 knockout BMDMs): increased | inhibitory effects of IL-10 on TNFα and IL-6 production ([6]; IL-10 knockout BMDMs, 0.5 μM Ruxolitinib, LPS and 100 ng/ml IL-10 6 h): blocked | activity against IRAK1 [7]: weak activity | activity against MARK3 [8]: weak activity

C[C@@H]1CCN(C(=O)CC#N)C[C@@H]1N(C)c1ncnc2[nH]ccc12 [Tofacitinib]
IFNβ stimulated STAT1 phosphorylation [9]: able to block | IL-10 mRNA at later time points ([4]; 5 μM Tofacitinib): inhibited | IL-10 secretion at 8 and 16h after LPS stimulation ([4]; 5 μM Tofacitinib): decreased | initial phase of IL-10 transcription ([4]; 5 μM Tofacitinib): did not affect | IL-6 secretion following 24h of LPS stimulation ([6]; Tofacitinib): increased | TNF and IL-12 production in response to a prolonged stimulation with LPS ([6]; Tofacitinib at a concentration able to inhibit STAT3 phosphorylation): increased | plasma IL-10 levels [10]: increased | plasma levels of TNF, IL-6 and IL-12 [10]: reduced | IL-10 stimulated STAT3 phosphorylation [11]: able to block
